Screening results (PubChem)
A selection: hits, their analogues and other compounds. The true share with any hit is near 1.8%.
STAT1 inh = STAT1 signaling inhibitors, primary screen, cell-based, HTS, luciferase reporter; NIH 3T3 STAT1-luciferase reporter, IFN-gamma, luminescence; inhibition, % at 5.5 µM; actives 0.35% (n = 200,000);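 active = inhibition above a set limit, the mean inhibition across all tested compounds plus 3 SD, cut at about 34% in these data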
TRAIL sens C8 = viability loss with TRAIL in NB7+C8 cells, primary screen, TRAIL sensitizer project, cell-based, ATPlite luminescence; AID 624354, 2012; actives 1% (n = 360,000); inhibition (viability loss, TRAIL sensitization), % at 10 µM;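 active = compounds causing at least 50% loss of cell viability in the single-dose screen, relative to plate controls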
PPC-1+TRAIL kill = compounds killing PPC-1 cancer cells with TRAIL present, primary screen, TRAIL potentiator project, ATPLite luminescence, uHTS. PPC-1 cells + TRAIL, ATPLite viability luminescence. cell killing (% activity), % at 4 µM or 5 µM. actives 0.41% (n = 220,000);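 active = cell killing above 50% in the first pass at 4 µM, then a duplicate retest at 5 µM averaging 50% or more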
STAT3 inh = IL-6 driven STAT3 reporter inhibitors, primary screen, U3A cells, luciferase, luminescence, MLSCN library | IL-6 STAT3-luciferase reporter; host cell line lacks STAT1 | inhibition, % at 5.5 µM | actives 0.89% (n = 190,000) | AID 862, 2007;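 active = inhibition above the mean inhibition across all screened compounds plus 3 SD, cut at about 44% in these data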
STAT3 activator = IL-6 driven STAT3 reporter potentiators, primary screen, U3A cells, luciferase, luminescence, MLSCN library; AID 871, 2007; actives 0.91% (n = 190,000); activation (% of control), % at 5.6 µM; IL-6 STAT3-luciferase reporter; 100% = signal with IL-6 EC80 alone;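 active = activation above the screen-wide mean of compound activation plus 3 SD, cut at about 130% in these data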
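Material: human U3A cells carrying STAT3-luciferase construct. Measured by: reporter luminescence signal. Timing: compound 1 h, then IL-6 6 h at 37 °C.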
PPC1 cytotox = cytotoxicity in PPC-1 cells, confirmation, cytotoxicity control for TRAIL apoptosis potentiator project, cell-based, ATP content luminescence; shares compounds with PPC-1+TRAIL kill; PPC-1 viability, ATPlite luminescence, overnight; cytotoxicity, % at 5 µM; actives 50% (n = 1,200); AID 1447, 2008;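 active = reconfirmed compounds whose average cytotoxicity reaches 50% or more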
Numbers stand for hits; - = inactive; . = no result shown.

SMILES	STAT1 inh	TRAIL sens C8	PPC-1+TRAIL kill	STAT3 inh	STAT3 activator	PPC1 cytotox
C=CCNC(=O)/C(=C/c1cn(-c2ccccc2)nc1-c1cccc([N+](=O)[O-])c1)NC(=O)c1ccccc1	-	-	-	-	-	.
CCOC(=O)C1CCN(C(=O)Cn2c(=O)oc3cc(S(=O)(=O)N4CCCC4)ccc32)CC1	.	-	.	.	.	.
Cc1ccc(C(=O)O/N=C(\N)Cc2ccc([N+](=O)[O-])cc2)c(Cl)c1	.	-	-	.	.	.
Cc1cccc(-n2ncc3c(N4CC(C)CC(C)C4)ncnc32)c1 (stereo not given)	-	-	-	-	-	.
COc1cccc(-c2nnc(NC(=O)c3ccco3)s2)c1	.	-	.	.	.	.
O=C1c2ccccc2C(=O)C1(CO)c1ccccc1	-	-	-	-	-	.
O=C(Nc1ccc(Cl)cn1)c1cc2ccccc2o1	-	-	-	-	-	.
N#CCc1nc(CSc2nc3ccccc3s2)cs1	-	-	-	-	-	-
CCOc1cccc(/C=C/c2cc(C(=O)O)c3ccccc3n2)c1OC	.	76	71	.	.	69
Cc1ccc(-c2cc(=O)c3cc(F)ccc3[nH]2)cc1	-	-	-	-	-	.
CCc1ccccc1-n1ncc(C(=O)Nc2ccc(OC)cc2)c1C	.	-	.	.	.	.
Cc1cc(NC(=O)c2ccc3c(c2)OCCO3)ccc1NC(=O)c1ccco1	-	63	51	-	-	-
O=C(/C=C/c1cccs1)Nc1nncs1	.	-	-	.	.	.
O=C(c1ccc(CSc2nc3ccncc3[nH]2)cc1)N1CCCCCC1	.	81	81	.	.	83
Cc1nnc(NC(=O)c2ccco2)s1	-	-	-	-	-	.
CN(C)c1ccc(Nc2nc(-c3cccnc3)cs2)cc1	-	67	70	-	-	68
COc1ccc2cc(-c3cc(C(=O)O)c4ccccc4n3)ccc2c1	73	95	96	95	-	96
CCc1ccc(-c2cc(N)n(-c3ccccc3)n2)cc1	-	-	-	-	-	-
COC(=O)c1ccc(NC(=O)CN(C)S(=O)(=O)c2ccc(OC)c(C)c2)cc1	-	-	-	-	-	-
CCCCN1C(=O)C(NC(C)=O)c2cc(Br)ccc21 (stereo not given)	-	-	-	-	-	-
Cc1ccc(NC(=O)COC(=O)c2ccc(=O)n(Cc3ccccc3)n2)cc1F	.	-	.	.	.	.
COc1ccc(Cl)cc1C(=O)Nc1ccncc1	.	-	.	.	.	.
COc1cccc(NC(=O)Cn2c(=O)n(-c3ccccc3)c(=O)c3sccc32)c1	-	-	-	-	-	.
Clc1ccc(-c2csc(=Nc3cccnc3)n2CCCn2ccnc2)cc1Cl	-	-	-	-	-	.
COc1ccc(/C(C)=N/N2C(=O)c3ccccc3NC2c2ccc(O)c(OC)c2)cc1 (stereo not given)	-	-	-	.	.	.
SMILES	STAT1 inh	TRAIL sens C8	PPC-1+TRAIL kill	STAT3 inh	STAT3 activator	PPC1 cytotox
Cc1ccc(CN(C)C(=O)c2cc(Br)c(Br)s2)o1	.	-	.	.	.	.
COc1ccc(/C=C/C(=O)c2ccccc2)c(OC)c1	-	-	-	-	-	.
C[C@@H]1CN([C@H](C)CO)C(=O)CCCn2cc(nn2)CO[C@H]1CN(C)C(=O)Nc1ccc(C(C)(C)C)cc1	.	-	.	.	.	.
CCS(=O)(=O)c1nc(S(=O)(=O)c2ccc(Cl)cc2)c(N2CCN(C)CC2)s1	.	-	.	.	.	.
COc1ccccc1N1CCN(C(=O)c2noc(C)c2[N+](=O)[O-])CC1	.	-	.	.	.	.
CC(NC(=O)c1ccccc1Cl)C1COc2ccccc2O1 (stereo not given)	-	-	-	-	-	-
O=C(/C=C/Nc1ccc(F)cc1F)c1ccco1	77	92	90	84	-	89
O=C(c1ccc(-n2cccn2)cc1)N1CCc2ccccc2C1	.	-	-	.	.	.
Cc1sc2ncn(CC(=O)NCCCN3CC(C)CC(C)C3)c(=O)c2c1S(=O)(=O)N1CC(C)CC(C)C1 (stereo not given)	.	-	.	.	.	.
S=c1[nH]ncn1/N=C/c1ccc(N2CCOCC2)cc1	-	51	62	-	-	64
CCn1c2c(c(=N)c3c1CCC3)CCCC2	.	-	-	.	.	.
